Assay results: ChEMBL document CHEMBL1208669, “Synthesis of 2-(pyrimidin-2-yl)-1-phenyl-2,3,4,9-tetrahydro-1H-beta-carbolines as antileishmanial agents” (Eur J Med Chem, 2010)
In brackets after ≈: the same amount, converted by molar mass. Activity calls are given as the source filed them. The rule behind the calls is not given here.

What was measured:
Leishmania donovani [1] = experiment: Antileishmanial activity against amastigote of Leishmania donovani MHOM/IN/80/Dd8 infected in mouse J774A1 cells after 72 hrs by luciferase reporter gene assay; format: functional, organism-based; details: MHOM/IN/80/Dd8, J774.A1, 72 h
Procedure, shortened: (§1)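 J774A.1 macrophages were seeded at 1.5 × 10⁴ cells/well in RPMI-1640 + 10% FCS, 37 °C, CO₂, for 24 h. They were then infected with stationary-phase luciferase-transfected Dd8 promastigotes (2.25 × 10⁵/well), which transform to amastigotes. Compounds (0.25–10 range) were added in fresh medium for 72 h. Medium was removed, PBS and Steady Glo added, and luminescence read. Inhibition vs untreated controls; IC50 by logit regression.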

[2] = Cytotoxicity against mouse J774A1 cells after 72 hrs by MTT assay; format: cell-based, J774.A1
Procedure, shortened: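 J774A.1 cells were grown in RPMI + 10% FCS with gentamycin. Exponential cells (1 × 10⁴/well) were exposed to a range of drug concentrations (DMSO stocks diluted in complete medium) for 72 h at 37 °C in humidified CO₂/air. MTT was added, formazan dissolved in DMSO after 15 min shaking, and absorbance read at 544 nm. CC50 is the 50% viability reduction versus medium-only cells.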

Vero [3] = experiment: Cytotoxicity against african green monkey Vero cells up to 50 ug/ml by MTT assay; format: cell-based; details: chlorocebus sabaeus
MCF7 [4] = experiment: Cytotoxicity against human MCF7 cells up to 50 ug/ml by MTT assay; format: functional, cell-based
DU-145 [5] = experiment: Cytotoxicity against human DU145 cells up to 50 ug/ml by MTT assay; format: functional, cell-based
[6] = Selectivity index, ratio of CC50 for mouse J774A1 cells to IC50 for amastigote of Leishmania donovani MHOM/IN/80/Dd8; format: functional, J774.A1
Procedure, shortened: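 Ratio of CC50 (J774A.1 MTT, 72 h) to IC50 against intracellular amastigotes in J774A.1 macrophages (luciferase read-out, 72 h).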

Leishmania donovani [7] = experiment: Antileishmanial activity against promastigotes of Leishmania donovani MHOM/IN/80/Dd8 after 72 hrs by luciferase reporter gene assay relative to control; format: functional
Procedure, shortened: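 Dd8 promastigotes transfected with firefly luciferase were kept in medium 199 + 10% FCS with antibiotics under G418. Late-log cells were incubated 72 h with serial drug dilutions, with parallel DMSO dilutions as controls. An aliquot was mixed 1:1 with Steady Glo and luminescence read as RLU. % inhibition = (N − n) × 100/N versus untreated control RLU; tested as serial dilutions or single concentration.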

KB [8] = experiment: Cytotoxicity against human KB cells up to 50 ug/ml by MTT assay; format: functional, cell-based
C-33-A [9] = experiment: Cytotoxicity against human C33A cells up to 50 ug/ml by MTT assay; format: functional, cell-based
KB [10] = experiment: Cytotoxicity against human KB cells by MTT assay; format: functional, cell-based
DU-145 [11] = experiment: Cytotoxicity against human DU145 cells by MTT assay; format: functional, cell-based
C-33-A [12] = experiment: Cytotoxicity against human C33A cells by MTT assay; format: functional, cell-based
Vero [13] = experiment: Cytotoxicity against african green monkey Vero cells by MTT assay; format: cell-based; details: chlorocebus sabaeus
MCF7 [14] = experiment: Cytotoxicity against human MCF7 cells by MTT assay; format: functional, cell-based
Leishmania donovani [15] = experiment: Antileishmanial activity against amastigote of Leishmania donovani MHOM/IN/80/Dd8 infected in mouse J774A1 cells at 0.25 to 10 ug/ml after 72 hrs by luciferase reporter gene assay; format: functional, organism-based; details: j774.a1; procedure, shortened: as §1

Compound	IC50 (Leishmania donovani [1]; read-out: IC50) [µg/mL]	CC50 at 72 h ([2]; read-out: CC50) [µg/mL]	Activity (Vero [3])	Activity (MCF7 [4])	Activity (DU-145 [5])	Ratio CC50/IC50 [6]	inhibition (INH) (Leishmania donovani [7]) [%]	Activity (KB [8])	Activity (C-33-A [9])	IC50 (KB [10]) [µg/mL]	IC50 (DU-145 [11]) [µg/mL]	IC50 (C-33-A [12]) [µg/mL]	IC50 (Vero [13]) [µg/mL]	IC50 (MCF7 [14]) [µg/mL]	IC50 (Leishmania donovani [15])	IC50 (Leishmania donovani [1]) [µg/mL]	CC50 at 72 h [2] [µg/mL]
Clc1cc(Cl)nc(NCCc2c[nH]c3ccccc23)n1	7.34 (≈ 23.9 µM)	20.6 (≈ 67 µM)	Non-toxic	inactive	inactive	2.8	99.78	inactive	inactive	–	–	–	–	–	–	–	–
c1ccc2c(CCNc3nc(N4CCOCC4)cc(N4CCOCC4)n3)c[nH]c2c1	3.05 (≈ 7.47 µM)	19.4 (≈ 47.4 µM)	Non-toxic	–	–	6.34	99.72	–	–	–	–	–	–	–	–	–	–
CN1CCN(c2cc(N3CCN(C)CC3)nc(NCCc3c[nH]c4ccccc34)n2)CC1	1.74 (≈ 4 µM)	18.4 (≈ 42.3 µM)	–	–	–	10.55	100	–	–	33.4 (≈ 76.9 µM)	21.3 (≈ 49 µM)	26 (≈ 59.8 µM)	29.7 (≈ 68.3 µM)	35.2 (≈ 81 µM)	–	–	–
COc1cc(C2c3[nH]c4ccccc4c3CCN2c2nc(Cl)cc(Cl)n2)cc(OC)c1OC (racemic)	3.81 (≈ 7.85 µM)	–	Non-toxic	inactive	inactive	–	81.68	inactive	inactive	–	–	–	–	–	–	–	–
COc1ccc(C2c3[nH]c4ccccc4c3CCN2c2nc(Cl)cc(Cl)n2)cc1OC (racemic)	1.93 (≈ 4.24 µM)	29.8 (≈ 65.4 µM)	Non-toxic	inactive	inactive	15.43	93.06	inactive	inactive	–	–	–	–	–	–	–	–
COc1ccc(C2c3[nH]c4ccccc4c3CCN2c2nc(Cl)cc(Cl)n2)cc1 (racemic)	3.57 (≈ 8.39 µM)	–	–	–	–	–	81.68	–	–	4.5 (≈ 10.6 µM)	10.1 (≈ 23.7 µM)	4.2 (≈ 9.87 µM)	9.8 (≈ 23 µM)	5.2 (≈ 12.2 µM)	–	–	–
COc1ccccc1C1c2[nH]c3ccccc3c2CCN1c1nc(Cl)cc(Cl)n1 (racemic)	–	–	Non-toxic	inactive	inactive	–	38.79	inactive	inactive	–	–	–	–	–	Not Active	–	–
COc1cccc(C2c3[nH]c4ccccc4c3CCN2c2nc(Cl)cc(Cl)n2)c1 (racemic)	–	–	Non-toxic	inactive	inactive	–	44.33	inactive	inactive	–	–	–	–	–	Not Active	–	–
Clc1cc(Cl)nc(N2CCc3c([nH]c4ccccc34)C2c2cccc(Br)c2)n1 (racemic)	7.79 (≈ 16.4 µM)	14 (≈ 29.6 µM)	–	–	–	1.81	79.65	–	–	15.6 (≈ 32.9 µM)	15.8 (≈ 33.3 µM)	21.7 (≈ 45.8 µM)	24.3 (≈ 51.2 µM)	23.4 (≈ 49.3 µM)	–	–	–
Clc1cc(Cl)nc(N2CCc3c([nH]c4ccccc34)C2c2ccc(OCc3ccccc3)cc2)n1 (racemic)	–	–	Non-toxic	inactive	inactive	–	36.85	inactive	inactive	–	–	–	–	–	Not Active	–	–
CCc1ccc(C2c3[nH]c4ccccc4c3CCN2c2nc(Cl)cc(Cl)n2)cc1 (racemic)	–	–	–	–	–	6.87	60.24	–	–	22.8 (≈ 53.9 µM)	23 (≈ 54.3 µM)	19.8 (≈ 46.8 µM)	37.8 (≈ 89.3 µM)	32.4 (≈ 76.5 µM)	–	4.46 (≈ 10.5 µM)	30.7 (≈ 72.4 µM)
Cc1ccc(C2c3[nH]c4ccccc4c3CCN2c2nc(Cl)cc(Cl)n2)cc1 (racemic)	–	–	–	–	–	4.09	84.15	–	–	21.6 (≈ 52.8 µM)	20.2 (≈ 49.4 µM)	24.9 (≈ 60.8 µM)	33.7 (≈ 82.3 µM)	28 (≈ 68.4 µM)	–	6 (≈ 14.7 µM)	24.6 (≈ 60.1 µM)
COc1cc(OC)cc(C2c3[nH]c4ccccc4c3CCN2c2nc(Cl)cc(Cl)n2)c1 (racemic)	–	–	Non-toxic	inactive	inactive	–	90.57	inactive	inactive	–	–	–	–	–	Not Active	–	–
COc1ccc(C2c3[nH]c4ccccc4c3CCN2c2nc(Cl)cc(Cl)n2)c(OC)c1 (racemic)	–	–	Non-toxic	inactive	inactive	–	54.14	inactive	inactive	–	–	–	–	–	Not Active	–	–
COc1ccc(OC)c(C2c3[nH]c4ccccc4c3CCN2c2nc(Cl)cc(Cl)n2)c1 (racemic)	–	–	Non-toxic	inactive	inactive	–	85.34	inactive	inactive	–	–	–	–	–	Not Active	–	–
CN1CCN(c2cc(N3CCN(C)CC3)nc(N3CCc4c([nH]c5ccccc45)C3c3ccc4c(c3)OCO4)n2)CC1 (racemic)	0.49 (≈ 0.865 µM)	2.8 (≈ 4.94 µM)	–	–	–	5.71	99.96	–	–	2 (≈ 3.53 µM)	1.5 (≈ 2.65 µM)	1.1 (≈ 1.94 µM)	2.6 (≈ 4.59 µM)	1.2 (≈ 2.12 µM)	–	–	–
CCN1CCN(c2cc(N3CCN(CC)CC3)nc(N3CCc4c([nH]c5ccccc45)C3c3ccc4c(c3)OCO4)n2)CC1 (racemic)	0.48 (≈ 0.807 µM)	2.5 (≈ 4.2 µM)	–	–	–	5.2	99.94	–	–	4.5 (≈ 7.57 µM)	6.2 (≈ 10.4 µM)	4.1 (≈ 6.89 µM)	5.9 (≈ 9.92 µM)	3.6 (≈ 6.05 µM)	–	–	–
COc1ccc(C2c3[nH]c4ccccc4c3CCN2c2nc(N3CCOCC3)cc(N3CCOCC3)n2)cc1 (racemic)	4.48 (≈ 8.51 µM)	67.7 (≈ 128 µM)	–	–	–	15.1	97.25	–	–	5.1 (≈ 9.68 µM)	4.5 (≈ 8.54 µM)	2.5 (≈ 4.75 µM)	7.8 (≈ 14.8 µM)	3.9 (≈ 7.41 µM)	–	–	–
N=C(N)c1ccc(OCCCCCOc2ccc(C(=N)N)cc2)cc1 [PENTAMIDINE]	–	25.1 (≈ 73.9 µM)	–	–	–	–	100	–	–	–	–	–	–	–	–	–	–
